Measured values reported in ChEMBL document CHEMBL4368937, “Design, synthesis and biological evaluation of low molecular weight CXCR4 ligands” (Bioorg Med Chem, 2019).

Columns and labels:
[1] = system: Human immunodeficiency virus 1; experiment: Antiviral activity against R5 tropic HIV-1 NL(AD8) infected in human MT4 cells assessed as protection against virus-induced cytopathic effect at 10 uM in absence of ZnCl2 after 5 days by MTT assay; assay type: functional; details: Human immunodeficiency virus 1, NL(AD8), MT4, 120 h
[2] = molecular target: T1, C-X-C chemokine receptor type 4 (Homo sapiens, UniProt P61073); experiment: Competitive inhibition of TAMRAAc-TZ14011 binding to CXCR4 (unknown origin) expressed in CHO cells at 1 uM in absence of ZnCl2 by NanoBRET assay relative to control; assay type: cell-based
How it was run: (§1)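 Single-point competition in CHO cells stably expressing N-terminally Nluc-tagged CXCR4 (5 x 10^4 cells, seeded 24 h earlier at 37 °C, 5% CO2, medium then replaced with OptiMEM). Cells were incubated with 10 nM TAMRA-Ac-TZ14011 plus 1 µM compound, without or with 10 µM ZnCl2 (10 eq), for 1 h at 25 °C. Furimazine was added and BRET read as acceptor (>610 nm) over donor (460 nm). Inhibition is relative to no compound and to excess Ac-TZ14011; mean ± SEM, n = 3.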

[3] = system: Human immunodeficiency virus 1; experiment: Antiviral activity against X4 tropic HIV-1 NL4-3 infected in human MT4 cells assessed as protection against virus-induced cytopathic effect in absence of ZnCl2 after 5 days by MTT assay; assay type: functional, organism-based; details: Human immunodeficiency virus 1, NL4-3, MT4, 120 h
How it was run: (§2)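 Protection of MT-4 cells from X4 HIV-1 NL4-3 cytopathicity. Infected cells (MOI 0.001, 2.0 × 10^4 cells/well) received graded compound concentrations, without or with ZnCl2 (10 eq), for 5 days at 37 °C. Viable cells were counted by MTT. EC50 is the concentration giving 50% protection; mean of at least three independent experiments.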

[4] = molecular target: T1, C-X-C chemokine receptor type 4; experiment: Competitive inhibition of [125I]-CXCL12 binding to CXCR4 in human Jurkat cells at 1 uM in absence of ZnCl2 after 2 hrs by gamma counting analysis relative to control; assay type: cell-based
[5] = system: Human immunodeficiency virus 1; experiment: Antiviral activity against X4 tropic HIV-1 NL4-3 infected in human MT4 cells assessed as protection against virus-induced cytopathic effect in presence of ZnCl2 after 5 days by MTT assay; assay type: functional, organism-based; details: Human immunodeficiency virus 1, NL4-3, MT4, 120 h; how it was run: as §2
[6] = molecular target: T1, C-X-C chemokine receptor type 4; experiment: Competitive inhibition of [125I]-CXCL12 binding to CXCR4 in human Jurkat cells at 1 uM in presence of ZnCl2 after 2 hrs by gamma counting analysis relative to control; assay type: cell-based
[7] = system: Human immunodeficiency virus 1; experiment: Antiviral activity against R5 tropic HIV-1 NL(AD8) infected in human MT4 cells assessed as protection against virus-induced cytopathic effect at 10 uM in presence of ZnCl2 after 5 days by MTT assay; assay type: functional; details: Human immunodeficiency virus 1, NL(AD8), MT4, 120 h
[8] = molecular target: T1, C-X-C chemokine receptor type 4; experiment: Competitive inhibition of TAMRAAc-TZ14011 binding to CXCR4 (unknown origin) expressed in CHO cells at 1 uM in presence of ZnCl2 by NanoBRET assay relative to control; assay type: cell-based; how it was run: as §1
[9] = Cytotoxicity against human MT4 cells in absence of ZnCl2; assay type: cell-based
[10] = molecular target: T1, C-X-C chemokine receptor type 4; experiment: Competitive inhibition of TAMRAAc-TZ14011 binding to CXCR4 (unknown origin) expressed in CHO cells in presence of ZnCl2 by NanoBRET assay relative to control; assay type: cell-based
How it was run: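 Cells were incubated with 10 nM TAMRA-Ac-TZ14011 and compound plus ZnCl2 (10 eq). Furimazine was added and BRET ratio taken as >610 nm over 460 nm emission. Inhibition is scaled between no compound and excess Ac-TZ14011.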

[11] = Cytotoxicity against human MT4 cells in presence of ZnCl2; assay type: cell-based
How it was run: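 MT-4 viability with compound plus ZnCl2 (10 eq). CC50 is the concentration giving 50% reduction in viable cells; mean of at least three independent experiments.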

T1 sequence (P61073 whole entry): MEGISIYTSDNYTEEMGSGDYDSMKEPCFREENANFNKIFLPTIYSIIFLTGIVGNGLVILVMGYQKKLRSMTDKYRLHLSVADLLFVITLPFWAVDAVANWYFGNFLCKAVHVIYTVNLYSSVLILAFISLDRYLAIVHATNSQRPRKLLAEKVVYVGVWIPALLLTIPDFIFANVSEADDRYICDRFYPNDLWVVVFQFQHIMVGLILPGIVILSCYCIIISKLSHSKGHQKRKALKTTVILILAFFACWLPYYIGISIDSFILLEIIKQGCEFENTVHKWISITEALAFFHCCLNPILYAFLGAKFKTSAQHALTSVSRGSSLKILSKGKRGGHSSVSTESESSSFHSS

Row | inhibition [2] [%] | inhibition [4] [%] | inhibition [6] [%] | inhibition [8] [%] | IC50 [10] [nM] | Structure (SMILES) | inhibition at 10 µM [1] [%] | EC50 [3] [nM] | EC50 [5] [nM] | inhibition at 10 µM [7] [%] | CC50 [9] [nM] | CC50 [11] [nM]
1 | 64.6 | 79.9 | 84.1 | 87.5 | – | c1ccc(CN(Cc2ccccn2)Cc2ccccc2-c2ccc(CN3CCCNCCNCCCNCC3)cc2)nc1 | < 30 | 2600 | 890 | < 30 | > 10000 | –
2 | 51.1 | 33.9 | 85.5 | 87.9 | – | c1ccc(CN(Cc2ccc(-c3ccc(CN4CCCNCCNCCCNCC4)cc3)cc2)Cc2ccccn2)nc1 | < 30 | 780 | 1000 | < 30 | 4800 | –
3 | 44.4 | 46.1 | 116 | 83.1 | – | c1ccc(CN(Cc2cccc(-c3ccccc3CN3CCCNCCNCCCNCC3)c2)Cc2ccccn2)nc1 | < 30 | 4200 | 1100 | < 30 | > 10000 | –
4 | 81.1 | 81 | 110 | 101 | – | c1ccc(CN(Cc2ccc3nc(CN4CCCNCCNCCCNCC4)ccc3c2)Cc2ccccn2)nc1 | – | > 970 | 5500 | – | > 10000 | –
5 | 79.8 | 90.4 | 74.1 | 99 | – | c1ccc(CN(Cc2ccccn2)Cc2ccccc2-c2ccccc2CN2CCCNCCNCCCNCC2)nc1 | < 30 | 1000 | 5800 | < 30 | > 10000 | –
6 | 54.5 | 57.3 | 78.4 | 78.9 | – | c1ccc(CN(Cc2ccc3c(c2)-c2cc(CN4CCCNCCNCCCNCC4)ccc2OCCCCO3)Cc2ccccn2)nc1 | < 30 | 670 | 280 | < 30 | > 10000 | –
7 | 47.6 | 63 | 84.7 | 93.4 | 3.5 | c1ccc(CN(Cc2ccnc(-c3cccc(CN4CCCNCCNCCCNCC4)c3)c2)Cc2ccccn2)nc1 | < 30 | 170 | 28 | < 30 | > 10000 | –
8 | 50.4 | 32.5 | 97.1 | 81.8 | – | c1ccc(CN(Cc2ccc3c(c2)-c2cc(CN4CCCNCCNCCCNCC4)ccc2OCCCO3)Cc2ccccn2)nc1 | < 30 | 580 | 300 | < 30 | > 10000 | –
9 | 89.1 | 27 | 105 | 102 | – | c1ccc(CN(Cc2ccc(-c3ccc(CN4CCCNCCNCCCNCC4)cc3)nc2)Cc2ccccn2)nc1 | < 30 | 590 | 130 | < 30 | > 10000 | –
10 | 88.5 | 100 | 99.2 | 92.2 | – | c1ccc(CN(Cc2ccnc(-c3cc(CN4CCCNCCNCCCNCC4)ccn3)c2)Cc2ccccn2)nc1 | < 30 | 920 | 200 | < 30 | > 10000 | –
11 | 101 | 110 | 82.5 | 83.7 | 32 | c1ccc(CN(Cc2ccc(CN3CCCNCCNCCCNCC3)cc2)Cc2ccccn2)nc1 | – | 6.5 | 2.7 | – | > 10000 | > 10000
12 | 52.6 | 54.9 | 91.6 | 83.1 | 5.7 | c1ccc(CN(Cc2ccc(-c3ccccc3CN3CCCNCCNCCCNCC3)cc2)Cc2ccccn2)nc1 | < 30 | 40 | 21 | 58 | > 10000 | –
13 | 81.5 | 81.7 | 77.3 | 107 | 1.6 | c1ccc(CN(Cc2ccc3c(CN4CCCNCCNCCCNCC4)cccc3c2)Cc2ccccn2)nc1 | < 30 | 220 | 28 | < 30 | > 10000 | > 10000
14 | 89.7 | 10.9 | 101 | 78.2 | – | c1ccc(CN(Cc2ccc(-c3cccc(CN4CCCNCCNCCCNCC4)c3)cc2)Cc2ccccn2)nc1 | < 30 | 800 | 1100 | < 30 | > 10000 | –
15 | 43.5 | 54.4 | 95.6 | 88.5 | – | c1ccc(CN(Cc2ccc3c(c2)-c2cc(CN4CCCNCCNCCCNCC4)ccc2OCO3)Cc2ccccn2)nc1 | < 30 | 800 | 870 | < 30 | > 10000 | –
16 | 35.6 | 38.3 | 119 | 105 | – | c1ccc(CN(Cc2cccc(-c3ccc(CN4CCCNCCNCCCNCC4)cc3)c2)Cc2ccccn2)nc1 | < 30 | 3100 | 1000 | < 30 | > 10000 | –
17 | 75.3 | 68.6 | 98.7 | 94.4 | – | c1ccc(CN(Cc2ccc(-c3ccc(CN4CCCNCCNCCCNCC4)cn3)nc2)Cc2ccccn2)nc1 | < 30 | 680 | 900 | < 30 | > 10000 | –
18 | 82.1 | 83.5 | 87.5 | 84.8 | – | c1ccc(CN(Cc2ccc3ccc(CN4CCCNCCNCCCNCC4)cc3c2)Cc2ccccn2)nc1 | < 30 | 790 | 1100 | < 30 | > 10000 | –
19 | 56 | 41.9 | 100 | 102 | 7.9 | c1ccc(CN(Cc2ccccn2)Cc2ccccc2-c2cccc(CN3CCCNCCNCCCNCC3)c2)nc1 | < 30 | 40 | 13 | < 30 | > 10000 | –
20 | 79.7 | 39.2 | 89.7 | 92.6 | – | c1ccc(CN(Cc2ccnc(-c3ccc(CN4CCCNCCNCCCNCC4)cc3)c2)Cc2ccccn2)nc1 | < 30 | 140 | 45 | < 30 | > 10000 | –
21 | 40.4 | 46.6 | 105 | 88.4 | – | c1ccc(CN(Cc2cccc(-c3cccc(CN4CCCNCCNCCCNCC4)c3)c2)Cc2ccccn2)nc1 | < 30 | 750 | 980 | < 30 | > 10000 | –
22 | 31.9 | 41.4 | 88.5 | 93.9 | 4.5 | c1ccc(CN(Cc2ccc(-c3ncccc3CN3CCCNCCNCCCNCC3)cc2)Cc2ccccn2)nc1 | < 30 | 110 | 61 | < 30 | > 10000 | –
23 | 47.8 | 48.7 | 119 | 89 | – | c1ccc(CN(Cc2ccc3c(c2)-c2cc(CN4CCCNCCNCCCNCC4)ccc2OCCO3)Cc2ccccn2)nc1 | < 30 | 1900 | 970 | < 30 | > 10000 | –
